Results reported in ChEMBL document CHEMBL4033649, “Discovery of tetrahydrocarbazoles as dual pERK and pRb inhibitors” (Eur J Med Chem, 2017).

test: Inhibition of ERK phosphorylation in human MDA-MB-231 cells after 1 hr; format: cell-based; settings: not given
Summary of the method: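 MDA-MB-231 cells (25,000/well) grown 24 h, serum-starved 6 h, then exposed to compound 1 h (screen at 10 μM, n=3; dose-response for IC50). Cells fixed in 3.7% formaldehyde, permeabilized with 0.1% Triton X, immunostained with phospho-p44/p42 MAPK (T202/Y204) antibody plus anti-rabbit IgG secondary; TMB colour read by absorbance.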

IC50 | SMILES
5.5 µM | Cc1ccc2[nH]c3c(c2c1)CCC(NC1CCC(C)C1)C3 (stereo unspecified) [listing 1 of 2 here]
30 µM | c1ccc2c3c([nH]c2c1)C(NC1CCCC1)CCC3 (stereo unspecified) [listing 1 of 2 here]

same assay, conditions: Homo sapiens, MDA-MB-231, 1 h

IC50 | SMILES
4.6 µM | Cc1ccc(CNC2CCc3c([nH]c4ccc(C)cc34)C2)cc1 (stereo unspecified)
3.62 µM | Cc1ccc(CNC2CCc3c([nH]c4ccccc34)C2)cc1 (stereo unspecified)
5.52 µM | CC1CCC(NC2CCCc3c2[nH]c2ccc([N+](=O)[O-])cc32)C1 (stereo unspecified)
> 100 µM | O=S(=O)(NC1CCCc2c1[nH]c1ccccc21)c1ccc(F)cc1 (stereo unspecified)
7 µM | N#Cc1ccc(S(=O)(=O)NC2CCc3c([nH]c4ccccc34)C2)cc1 (stereo unspecified)
> 30 µM | CC1CCC(NC2CCc3c([nH]c4ccccc34)C2)C1 (stereo unspecified)
0.063 µM | CNC(=O)c1cc(Oc2ccc(NC(=O)Nc3ccc(Cl)c(C(F)(F)F)c3)cc2)ccn1 [SORAFENIB]
3 µM | CC1CCC(NC2CCCc3c2[nH]c2ccccc32)C1 (stereo unspecified)
7 µM | c1ccc2c3c([nH]c2c1)CC(NC1CCCCC1)CC3 (stereo unspecified)
6 µM | Cc1ccc2[nH]c3c(c2c1)CCC(NC1CCC(C)C1)C3 (stereo unspecified) [listing 2 of 2 here]
21 µM | c1ccc2c3c([nH]c2c1)CC(NC1CCCC1)CC3 (stereo unspecified)
6.11 µM | c1ccc(CNC2CCc3c([nH]c4ccccc34)C2)cc1 (stereo unspecified)
29.7 µM | O=C(NC1CCc2c([nH]c3ccccc23)C1)c1ccccc1F (stereo unspecified)
9 µM | c1ccc2c3c([nH]c2c1)C(NC1CCCCC1)CCC3 (stereo unspecified)
7.5 µM | O=S(=O)(NC1CCc2c([nH]c3ccccc23)C1)c1ccc(F)cc1 (stereo unspecified)
9 µM | COc1cccc(C(=O)NC2CCc3c([nH]c4ccccc34)C2)c1 (stereo unspecified)
21 µM | c1ccc2c3c([nH]c2c1)C(NC1CCCC1)CCC3 (stereo unspecified) [listing 2 of 2 here]
> 100 µM | c1ccc2c3c([nH]c2c1)CC(NC1CCOCC1)CC3 (stereo unspecified)
> 100 µM | N#Cc1ccc(S(=O)(=O)NC2CCCc3c2[nH]c2ccccc32)cc1 (stereo unspecified)
8.1 µM | O=C(NC1CCc2c([nH]c3ccccc23)C1)c1cccc(F)c1 (stereo unspecified)
5.5 µM | Cc1ccc2[nH]c3c(c2c1)CCC(NCc1ccccc1)C3 (stereo unspecified)
4.4 µM | Cc1ccc(CNC2CCc3c(n(C)c4ccccc34)C2)cc1 (stereo unspecified)
69.9 µM | O=S(=O)(NC1CCc2c([nH]c3ccccc23)C1)c1cccnc1 (stereo unspecified)
> 100 µM | O=S(=O)(NC1CCCc2c1[nH]c1ccccc21)c1cccnc1 (stereo unspecified)
